Screening data as filed in PubChem BioAssay.
The entries come from a sample that favours hits as a whole.
Bfl-1 A1 inh: caspase 3/7 activation in MEF A1-2A-BIM cells, primary screen, A1 inhibitor project, cell-based, luminescence, HTS; Caspase-Glo 3/7 luminescence, 3 h; percent of clofoctol response, vehicle zero; caspase activation, % (concentration not given with the values); 330,000 compounds, 0.066% hits;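 active = over half of replicate activation scores above 10%, or exactly half above 10 with the replicate mean above 10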
CHOP UPR activ: activators of apoptotic CHOP UPR arm, primary screen, cell-based, CHO-CHOP luciferase reporter, luminescence, uHTS | UPR activation; percent of tunicamycin response over DMSO baseline | activation, % at 10 µM | 330,000 compounds, 0.34% hits;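 active = at 10 µM dose, activation of 40% or more, normalized to positive control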
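System: CHO-CHOP luciferase reporter cell line; amount: 500 cells/well; buffer or medium: F12 medium containing 10% fetal bovine serum; incubation: 6 h compound exposure at 37 °C after overnight seeding; measured by: luciferase luminescence after 10 min with Steady-Glo reagent; evaluation: % reporter activation, DMSO baseline versus tunicamycin full activation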
XBP1 UPR activ: activators of adaptive XBP1 UPR arm, primary screen, cell-based, CHO-XBP1 luciferase reporter, luminescence, uHTS. 330,000 compounds, 0.33% hits. AID 463104, 2010. activation, % at 20 µM. IRE1-XBP1 UPR activation; percent of tunicamycin response, DMSO as zero;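 active = versus positive control, 20 µM dose yields 30% or more activation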
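Material – CHO cell line with stable XBP1 luciferase reporter · Buffer or medium – F12 plus 10% FBS · Compound – single point, 20 µM final compound, 1% DMSO · Schedule – 16-18 h cell attachment at 37 °C, then 6 h compound exposure · Signal – Steady-Glo luminescence read · Benchmarks – high control tunicamycin 10 µg/mL final, low control DMSO vehicle only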
CHOP inhibitor: inhibitors of CHOP promoter induction, primary screen, cell-based, unfolded protein response, luciferase reporter | CHO-K1 CHOP-promoter luciferase, tunicamycin-induced, 15-18 h | inhibition, % at 10 µM | 220,000 compounds, 3.8% hits;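 active = compounds that reduced the stress-induced luciferase reporter signal by more than about 70% of percent inhibition, limit read from the data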
CHOP confirm: retest of CHOP induction inhibitors, confirmation, cell-based | shares compounds with CHOP inhibitor | CHO-CHOP promoter luciferase reporter, tunicamycin-induced, luminescence | inhibition, % at 10 µM | 2,100 compounds, 45% hits | AID 504437, 2011;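 active = mean of three repeat readings of reporter signal inhibition above a set limit, cut at about 70% in these data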
CHOP UPR conf: activators of apoptotic CHOP UPR arm, confirmation, cell-based, CHO-CHOP luciferase reporter, single concentration | CHO-CHOP cells, CHOP-luciferase reporter luminescence; percent of tunicamycin response, DMSO as zero | activation, % at 10 µM | AID 463112, 2010 | 1,000 compounds, 64% hits | shares compounds with CHOP UPR activ; in the data active = activation above about 33%
XBP1 UPR conf: IRE1-XBP1 UPR arm activators, confirmation, cell-based, CHO-XBP1 luciferase reporter, luminescence, single concentration; 1,000 compounds, 63% hits; AID 485299, 2010; activation, % at 20 µM; shares compounds with XBP1 UPR activ;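 active = reporter signal at least 30% of the positive control's activation in two or more of four replicate wells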
A number is an active result; n = inactive; x = no result given.

SMILES	Bfl-1 A1 inh	CHOP UPR activ	XBP1 UPR activ	CHOP inhibitor	CHOP confirm	XBP1 UPR conf	others
CC[C@@]1(C(=O)OC)N[C@H](CN(C)C(=O)c2ccc(C)cc2)[C@@H]2C(=O)N(C)C(=O)[C@@H]21	x	n	n	x	x	x
COc1ccc(NC(=O)c2sc3nc(N4CCOCC4)c4c(c3c2N)CC(C)(C)OC4)cc1	n	n	n	x	x	x
O=C(O)c1cccc(NC(CNS(=O)(=O)c2ccc(Cl)cc2)c2ccccc2)c1 (stereo not given)	n	n	n	n	x	x
CCOc1ccc(/C=C/C(O)=C2/C(=O)NC3(C)CC2c2ccccc2O3)cc1OC (stereo not given)	n	46	41	96	n	46	CHOP UPR conf=n
CC(=O)c1cccc(NC(=O)C2C(c3ccccc3)C2(Cl)Cl)c1 (stereo not given)	n	n	n	n	x	x
COC(=O)c1cc2occc2n1Cc1c(F)cccc1Cl	x	x	x	n	x	x
Cc1ccc(C)c(NC(=O)/C(C#N)=C/c2cn(CC(=O)NCc3ccco3)c3ccccc23)c1	n	111	224	106	n	n	CHOP UPR conf=51
CN(C)c1ccc(NC(=O)CCN2CCN(c3ccccn3)CC2)cc1	n	n	n	x	x	x
CC(=O)Nc1ccc(NC(=O)C(C)OC(=O)/C=C/c2cn(-c3ccccc3)nc2-c2cccnc2)cc1 (stereo not given)	16	n	36	104	n	n
Cc1cccc(N2CCN(C(=S)Nc3ccc4nc(N5CCN(C)CC5)cc(C)c4c3)CC2C)c1 (stereo not given)	n	n	62	106	n	47
CCN1CCN(C(=O)/C=C/c2ccc(C)o2)CC1	n	n	n	n	x	x
Nc1c(C(=O)Nc2ccc(S(=O)(=O)N3CCCC3)cc2)sc2nc3ccc(OC(F)(F)F)cc3cc12	15	311	194	106	112	162	CHOP UPR conf=72
NS(=O)(=O)c1ccc(N/N=C2/CCCCC2C2CCCCC2)c([N+](=O)[O-])c1 (stereo not given)	n	n	55	108	115	84
Cc1cc(C)cc(NC(=O)/C(C#N)=C/c2cn(CC(=O)NCc3ccco3)c3ccccc23)c1	17	276	152	106	106	295	CHOP UPR conf=44
CCn1c(=O)c(C(=O)Nc2nc3ccccc3[nH]2)c(O)c2ccccc21	n	n	78	x	120	n
Cc1ccc(-c2nnc(-c3ccc(NC(=O)Cc4cccs4)cc3)o2)cc1	n	41	142	105	102	52	CHOP UPR conf=n
O=c1cc(-c2ccccc2Cl)oc2ccc([N+](=O)[O-])c(O)c12	n	n	n	n	x	x
COc1cc2c(cc1OC)C(C)N(C(=O)C1=NN(c3cccc(C)c3)C(=O)CC1)CC2 (stereo not given)	n	n	n	x	x	x
Cc1ccc(Nc2nc(NCc3ccco3)c3ccccc3n2)cc1	n	n	61	106	115	72
CCc1cc2c(C)ccc(C)c2nc1SCC(=O)Nc1c[nH]c(=O)[nH]c1=O	n	n	52	101	n	37
COc1ccc(NC(=O)C2=CN3CCS(=O)(=O)N=C3C=C2)c(OC)c1	n	n	n	x	x	x
O=C(c1cccs1)N1N=C(c2ccccc2)CC1c1ccccc1O (stereo not given)	n	n	n	n	x	x
COc1ccc(CCn2c(C3CCCCC3)nc3c(c(=O)c4ccccc4n3C)c2=O)cc1	n	n	34	100	n	82
CC1=NN(c2ccccc2)C(=O)/C1=C\c1cn(CCC#N)nc1-c1ccc(Cl)cc1	n	n	n	n	x	x
COc1ccc(C(CCNCc2ccc(F)cc2)c2ccc(F)cc2)cc1 (stereo not given)	n	n	48	101	105	65
CCOC(=O)c1c2ccc(OCC(=O)N/N=C/c3ccc(C)cc3)cc2n2ccccc12	35	158	123	104	114	106	CHOP UPR conf=61
COc1ccc(N2CC(C(=O)Nc3nc4ccc(OC)cc4s3)CC2=O)cc1 (stereo not given)	n	n	n	x	x	x
